Source: PubChem BioAssay
Inconclusive results are not listed. Activity calls are given as the source filed them.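 Rule for the calls, unless noted: active = viability increase at or above a cutoff of the median across tested compounds plus 3 SD (cut at about 8.5% in these data, passing the limit was not always enough); inconclusive = some gains above the cutoff, reason not given; inactive = the rest.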

How the values were obtained:
[1] = OD615 S. cerevisiae growth inhibition, permissive medium, pilot counter-assay, permissive growth control for S. cerevisiae lifespan shortening project (AID 705;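 active = growth inhibition above 25% in both replicates, a cutoff set 3 SD above the mean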); conditions: OD615, 24 h, at 10 µM, stronger effect = higher value
In short: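 Material: engineered DeaD yeast; Compound: one dose 10 µM, DMSO 0.25% final; Detection: absorbance (optical density) at 615 nm; Buffer or medium: permissive raffinose/galactose medium; Timing: 24 h exposure, 30 °C.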

[2] = Restrictive medium S. cerevisiae growth inhibition, OD615, pilot screen of yeast lifespan reduction project, restrictive growth control (AID 706;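 active = growth inhibition above a set limit, 3 SD over mean compound inhibition, in both replicates, cut at about 43% in these data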;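 note: modified DeaD lifespan yeast strain shifted to restrictive glucose medium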); conditions: OD615, 48 h, at 10 µM, stronger effect = higher value
In short: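 Buffer or medium: restrictive glucose medium (CSMM-D); test system: modified S. cerevisiae; doses: single dose of 10 µM compound final, 0.25% DMSO; schedule: 48 h compound exposure at 30 °C; detection: absorbance (optical density) measured at 615 nm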

[3] = viability gain of MRP-1-high H69AR cells under doxorubicin, pilot screen, MRP-1 activator project, CellTiter-Glo, duplicate (AID 807); conditions: H69AR viability with doxorubicin, CellTiter-Glo luminescence; at 10 µM; stronger effect = higher value;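 note: compound pretreatment 18-22 h then 72 h combined with doxorubicin; 0% = doxorubicin alone and 100% = vehicle without doxorubicin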
[4] = growth suppression of beta-catenin knockout HCT116, pilot screen, human colon tumor cells (AID 823;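 active = cell viability at or below a set limit in both duplicate runs, the limit being the all-compound median minus 4 SD, cut at about 23% in these data, passing the limit was not always enough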;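 note: 0% = wells killed by 20 µM Hyamine and 100% = untreated DMSO cell wells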); conditions: CellTiter-Glo, 60 h, at 10 µM, stronger effect = lower value
[5] = growth suppression of PTEN-deleted HCT116, pilot screen, cell-based, HCT116 clonal line, CellTiter-Glo (AID 824;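 active = viability at or below 27.92% in each of two runs, the all-compound median minus 4 SD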;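 note: 0% = 20 µM Hyamine control and 100% = vehicle cell control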); conditions: 60 h, at 10 µM, stronger effect = lower value
[6] = inhibitors of the yeast RAM network, pilot screen, dse1pr::URA3 reporter, 5-FOA selection (AID 869;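 active = inhibition over a set limit, the all-compound mean plus 3 SD, in both replicate runs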;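 note: 0% = DMSO wells with no growth and 100% = 10 µM 1-NA-PP1 with full growth; RAM network block rescues cells from 5-FOA so hits raise OD615 growth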); conditions: S. cerevisiae dse1pr::URA3 5-FOA growth, OD615, 2 d; at 10 µM; stronger effect = higher value; strain carries analog-sensitive mutant Cbk1 kinase
[7] = RAM signaling pathway blockade in yeast – S. cerevisiae, Pdr1DBD-CYC8 efflux-inhibited sensitized strain, primary screen (AID 1298;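 active = RAM network inhibition above 8.4% in each of two replicates, 3 SD over the compound average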;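 note: 0% = DMSO untreated cells without growth and 100% = 10 µM 1-NA-PP1 full growth; higher means more yeast growth rescued from 5-FOA killing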); conditions: S. cerevisiae cbk1-as DSE1-URA3 strain, 5-FOA growth OD615, 2 d; at 50 µM; stronger effect = higher value

COc1ccccc1N(CC(N)=O)S(=O)(=O)c1ccc(C)cc1
inactive: growth inhibition [1] 0.675% | growth inhibition [2] -2.73% | viability increase [3] -1.48% | viability [4] 98.2% | viability [5] 98% | inhibition [6] 0.21% | RAM network inhibition [7] 3.22%

CCOC(=O)N1CCN(C(=O)CSc2nc3c(cnn3-c3ccccc3)c(=O)[nH]2)CC1
inactive: growth inhibition [1] -2.34% | growth inhibition [2] -4.3% | viability increase [3] -4.92% | viability [4] 98.9% | viability [5] 99% | inhibition [6] 0.19% | RAM network inhibition [7] -1.2%

N#Cc1cnn(CC2CCCCC2)c1N
inactive: growth inhibition [1] -15.6% | growth inhibition [2] -8.75% | viability increase [3] -0.89% | viability [4] 89.4% | viability [5] 93.2% | inhibition [6] 1.57% | RAM network inhibition [7] 3.68%

Cc1cc(NC(=O)C2CC(c3ccc(F)cc3)=NO2)n(-c2ccccc2)n1 (stereo not given)
inactive: growth inhibition [1] -12.7% | growth inhibition [2] 2.08% | viability increase [3] 0.96% | viability [4] 97.1% | viability [5] 95.7% | inhibition [6] 1.16% | RAM network inhibition [7] -1.56%

Cc1nn(C)c(C)c1S(=O)(=O)N(CC(=O)Nc1nccs1)c1ccc(C(C)C)cc1
inactive: growth inhibition [1] -0.91% | growth inhibition [2] -7.29% | viability increase [3] -4.04% | viability [4] 99% | viability [5] 90.5% | inhibition [6] 2.3% | RAM network inhibition [7] 2.72%

O=C(OCC(F)(F)C(F)F)c1ccccc1C(=O)Oc1ccc(F)cc1F
inactive: growth inhibition [1] -2.13% | growth inhibition [2] -13.3% | viability increase [3] -3.1% | viability [4] 99.1% | viability [5] 96.1% | inhibition [6] 1.86% | RAM network inhibition [7] 3.89%

CCOc1cccc(C2c3c(oc4cc(C)c(C)cc4c3=O)C(=O)N2CCCN(C)C)c1 (stereo not given)
inactive: growth inhibition [1] 1.31% | growth inhibition [2] -0.895% | viability increase [3] -3.58% | viability [4] 92.9% | viability [5] 85.9% | inhibition [6] 1.8% | RAM network inhibition [7] 2.55%

O=C(c1ccc(CS(=O)(=O)c2ccc(Br)cc2)o1)N1CCN(c2ccccn2)CC1
inactive: growth inhibition [1] -5.91% | growth inhibition [2] -14.9% | viability increase [3] -3.76% | viability [4] 98.8% | viability [5] 84.4% | inhibition [6] 1.34% | RAM network inhibition [7] 4.8%

CCN(c1ccccc1)S(=O)(=O)c1ccc(N)cc1
inactive: growth inhibition [1] -4.66% | growth inhibition [2] -1.86% | viability increase [3] -1.02% | viability [4] 94.5% | viability [5] 98.1% | inhibition [6] 2.56% | RAM network inhibition [7] 2.68%

CCC(C)Sc1nc2c(cnn2-c2ccc(C)c(C)c2)c(=O)[nH]1 (stereo not given)
inactive: growth inhibition [1] -5.49% | growth inhibition [2] 1.98% | viability increase [3] -3.4% | viability [4] 73% | viability [5] 75.9% | inhibition [6] 3.72% | RAM network inhibition [7] -0.06%

Cc1cc(C)cc(NC(=O)CSc2nc3c(c(=O)n2C)SC(C)C3)c1 (stereo not given)
inactive: growth inhibition [1] -2.6% | growth inhibition [2] 2.95% | viability increase [3] -2.79% | viability [4] 89.3% | viability [5] 92% | inhibition [6] 2.04% | RAM network inhibition [7] 6.37%

COc1ccc(S(=O)(=O)N2CCN(CCO)CC2)cc1-c1nnc2c3ccccc3c(C)nn12
inactive: growth inhibition [1] -4.39% | growth inhibition [2] -6.93% | viability increase [3] -0.85% | viability [4] 101% | viability [5] 101% | inhibition [6] 1.31% | RAM network inhibition [7] 0.95%

COc1ccc(CN(C)C2CCCCC2)cc1
inactive: growth inhibition [1] -16.4% | growth inhibition [2] -4.68% | viability increase [3] 0.58% | viability [4] 95.9% | viability [5] 99% | inhibition [6] 1.12% | RAM network inhibition [7] 4.95%

CCOC(=O)Cn1c(=NC(=O)CSC(C)=O)sc2ccccc21
inactive: growth inhibition [1] 0% | growth inhibition [2] 8.74% | viability increase [3] -4.54% | viability [4] 105% | viability [5] 106% | inhibition [6] 0.465% | RAM network inhibition [7] 4.02%

COc1ccc(OC)c(NC(=O)c2ccc(NC(C)=O)cc2)c1
inactive: growth inhibition [1] -22.5% | growth inhibition [2] -12.5% | viability increase [3] 0.76% | viability [4] 109% | viability [5] 101% | inhibition [6] 1.2% | RAM network inhibition [7] 5.24%
